ChEMBL document CHEMBL1212756, “Klebsiella pneumoniae AcrAB efflux pump contributes to antimicrobial resistance and virulence” (2010)
Converted amounts (≈) assume the structure as drawn. The source made the active and inactive calls. The calls are words filed in the database; no cut-off is given here.

Tests used:
Klebsiella pneumoniae [1] = experiment: Antimicrobial activity against rifampin resistant Klebsiella pneumoniae 52145R assessed as growth inhibition by Etest method; type: functional
How it was run: (§1)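 MICs were read from Etest strips following the manufacturer's instructions. The parent strain is a spontaneous rifampin-resistant mutant of clinical isolate 52145 (serotype O1:K2), grown in LB at 37°C. The acrB and acrR knockouts were made from it by insertion-duplication via homologous recombination with plasmid pFS100.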

Klebsiella pneumoniae [2] = experiment: Antimicrobial activity against rifampin resistant Klebsiella pneumoniae 52deltaacrB containing isogenic acrB knockout assessed as growth inhibition by Etest method; type: functional; how it was run: as §1
Klebsiella pneumoniae [3] = experiment: Antimicrobial activity against rifampin resistant Klebsiella pneumoniae 52deltaacrR containing isogenic acrR knockout assessed as growth inhibition by Etest method; type: functional; how it was run: as §1
Klebsiella pneumoniae [4] = experiment: Antimicrobial activity against rifampin resistant Klebsiella pneumoniae 52145R assessed as growth inhibition at 0.1 ug/ml in presence of 50 uM uncoupler CCCP and glucose by Etest method; type: functional, organism-based
How it was run: (§2)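 Exponential-phase LB cultures (37°C) were harvested and resuspended at ca. 2.1 x 10^5 CFU/ml in 1% tryptone-PBS, pH 7.4. They were exposed to polymyxin B 0.1 µg/ml for 30 min at 37°C, either alone, after de-energizing with 50 µM CCCP, or with 0.4% glucose. Colony counts are given as % of unexposed cells, in duplicate on at least three occasions.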

Klebsiella pneumoniae [5] = experiment: Antimicrobial activity against rifampin resistant Klebsiella pneumoniae 52145R assessed as growth inhibition at 0.1 ug/ml in presence of 50 uM uncoupler CCCP by Etest method; type: functional, organism-based; how it was run: as §2
Klebsiella pneumoniae [6] = experiment: Antimicrobial activity against rifampin resistant Klebsiella pneumoniae 52deltaacrB containing isogenic acrB knockout assessed as growth inhibition at 0.1 ug/ml by Etest method; type: functional, organism-based

| Compound | MIC (Klebsiella pneumoniae [1]) | MIC (Klebsiella pneumoniae [2]) | MIC (Klebsiella pneumoniae [3]) | growth inhibition (GI) (Klebsiella pneumoniae [4]) | growth inhibition (GI) (Klebsiella pneumoniae [5]) | growth inhibition (GI) (Klebsiella pneumoniae [6]) |
| --- | --- | --- | --- | --- | --- | --- |
| C[C@@H](O)[C@H]1C(=O)N2C(C(=O)O)=C(S[C@@H]3CN[C@H](C(=O)Nc4cccc(C(=O)O)c4)C3)[C@H](C)[C@H]12 | 0.012 µg/mL (≈ 0.0252 µM) | 0.012 µg/mL (≈ 0.0252 µM) | 0.012 µg/mL (≈ 0.0252 µM) |  |  |  |
| CO/N=C(\C(=O)N[C@@H]1C(=O)N2C(C(=O)O)=C(COC(C)=O)CS[C@H]12)c1csc(N)n1 [CEFOTAXIME] | 0.125 µg/mL (≈ 0.274 µM) | 0.06 µg/mL (≈ 0.132 µM) | 4 µg/mL (≈ 8.78 µM) |  |  |  |
| CO[C@@]1(NC(=O)Cc2cccs2)C(=O)N2C(C(=O)O)=C(COC(N)=O)CS[C@@H]21 [CEFOXITIN] | 8 µg/mL (≈ 18.7 µM) | 4 µg/mL (≈ 9.36 µM) | 32 µg/mL (≈ 74.9 µM) |  |  |  |
| O=C(N[C@H](CO)[C@H](O)c1ccc([N+](=O)[O-])cc1)C(Cl)Cl [CHLORAMPHENICOL] | 2 µg/mL (≈ 6.19 µM) | 1 µg/mL (≈ 3.09 µM) | 4 µg/mL (≈ 12.4 µM) |  |  |  |
| O=C(O)c1cn(C2CC2)c2cc(N3CCNCC3)c(F)cc2c1=O [CIPROFLOXACIN] |  | 0.008 µg/mL (≈ 0.0241 µM) |  |  |  |  |
| CC[C@H]1OC(=O)[C@H](C)[C@@H](O[C@H]2C[C@@](C)(OC)[C@@H](O)[C@H](C)O2)[C@H](C)[C@@H](O[C@@H]2O[C@H](C)C[C@H](N(C)C)[C@H]2O)[C@](C)(O)C[C@@H](C)C(=O)[C@H](C)[C@@H](O)[C@]1(C)O [ERYTHROMYCIN] | 32 µg/mL (≈ 43.6 µM) | 8 µg/mL (≈ 10.9 µM) | 32 µg/mL (≈ 43.6 µM) |  |  |  |
| C[C@@H](O)[C@H]1C(=O)N2C(C(=O)O)=C(SCCNC=N)C[C@H]12 [IMIPENEM ANHYDROUS] | 0.125 µg/mL (≈ 0.418 µM) | 0.125 µg/mL (≈ 0.418 µM) | 0.125 µg/mL (≈ 0.418 µM) |  |  |  |
| C[C@H]1COc2c(N3CCN(C)CC3)c(F)cc3c(=O)c(C(=O)O)cn1c23.C[C@H]1COc2c(N3CCN(C)CC3)c(F)cc3c(=O)c(C(=O)O)cn1c23.O [LEVOFLOXACIN] | 0.09 µg/mL | 0.006 µg/mL | 0.19 µg/mL |  |  |  |
| C[C@@H](O)[C@H]1C(=O)N2C(C(=O)O)=C(S[C@@H]3CN[C@H](C(=O)N(C)C)C3)[C@H](C)[C@H]12 [MEROPENEM] | 0.03 µg/mL (≈ 0.0782 µM) | 0.03 µg/mL (≈ 0.0782 µM) | 0.03 µg/mL (≈ 0.0782 µM) |  |  |  |
| CCn1cc(C(=O)O)c(=O)c2ccc(C)nc21 [NALIDIXIC ACID] | 4 µg/mL (≈ 17.2 µM) | 0.5 µg/mL (≈ 2.15 µM) | 8 µg/mL (≈ 34.4 µM) |  |  |  |
| CN(C)[C@@H]1C(O)=C(C(N)=O)C(=O)[C@@]2(O)C(O)=C3C(=O)c4c(O)cccc4[C@@](C)(O)[C@H]3C[C@@H]12 [TETRACYCLINE] | 2 µg/mL (≈ 4.5 µM) | 0.25 µg/mL (≈ 0.563 µM) | 4 µg/mL (≈ 9 µM) |  |  |  |
| NC[C@H]1O[C@H](O[C@H]2[C@H](O)[C@@H](O[C@H]3O[C@H](CO)[C@@H](O)[C@H](N)[C@H]3O)[C@H](N)C[C@@H]2N)[C@H](N)C[C@@H]1O [TOBRAMYCIN] | 0.25 µg/mL (≈ 0.535 µM) | 0.125 µg/mL (≈ 0.267 µM) | 0.25 µg/mL (≈ 0.535 µM) |  |  |  |
| GENTAMICIN | 0.25 µg/mL | 0.06 µg/mL | 0.25 µg/mL |  |  |  |
| POLYMYXIN B |  |  |  | inactive | Active | Active |
